The Kd is a measure of binding affinity in units of concentration.

Calls of active or inactive are those of the source. The calls are words filed in the database; no cut-off is given here.

In experiment [1] the target is von Hippel-Lindau disease tumor suppressor/Indoleamine 2,3-dioxygenase 1 (Homo sapiens) (UniProt P14902+P40337). Nature of the experiment: Protac activity at IDO1/VHL in IFNgamma-stimulated human U87 cells assessed as IDO1 degradation at 10 uM measured after 24 hrs by Western blotting analysis relative to control. Type of experiment: cell-based. The method in brief:
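U87 GBM cells primed with human IFNγ 50 ng/mL for 24 h, then exposed to PROTAC at 10 μM for 24 h. Lysates run on western blot; IDO1 bands quantified by densitometry and expressed as percent of normalized IDO1 protein level.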
On the technique in general: In western blotting, separated proteins are transferred to a membrane and probed.

Experiment [2] deals with Indoleamine 2,3-dioxygenase 1 (Homo sapiens, UniProt P14902). Put plainly: Binding affinity to IDO1 (unknown origin) assessed as dissociation constant by bio-layer interferometry assay. A digest of the protocol:
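Bio-layer interferometry measured binding to IDO1 at 30 °C in PBS with 0.5% DMSO. Kd, kon and koff were derived.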
Background: Biolayer interferometry detects binding as a change in optical thickness at a sensor tip.

In experiment [3] the target is Protein cereblon/Indoleamine 2,3-dioxygenase 1 (Homo sapiens, UniProt P14902+Q96SW2). Nature of the experiment: Protac activity at CRBN/IDO1 in human U87 cells assessed as decrease in phosphorylated NF-kappaB p65 in nucleus at 1 to 10 uM measured after 24 hrs by Western blot analysis. Type of experiment: cell-based. Conditions: dose 1-10 µM.
Protein cereblon/Indoleamine 2,3-dioxygenase 1, sequence (P14902 whole entry, looked up): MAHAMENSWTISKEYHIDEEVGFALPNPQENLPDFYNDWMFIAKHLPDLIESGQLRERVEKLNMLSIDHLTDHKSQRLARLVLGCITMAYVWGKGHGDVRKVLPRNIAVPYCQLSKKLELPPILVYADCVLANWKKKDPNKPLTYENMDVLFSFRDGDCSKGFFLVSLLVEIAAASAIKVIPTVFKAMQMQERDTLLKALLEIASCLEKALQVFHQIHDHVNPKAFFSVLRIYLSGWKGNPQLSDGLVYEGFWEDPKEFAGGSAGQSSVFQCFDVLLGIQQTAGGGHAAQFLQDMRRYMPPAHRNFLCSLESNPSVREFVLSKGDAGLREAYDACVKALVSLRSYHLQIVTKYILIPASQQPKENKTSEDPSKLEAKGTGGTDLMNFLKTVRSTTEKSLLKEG
Protein cereblon/Indoleamine 2,3-dioxygenase 1, sequence (Q96SW2 whole entry, looked up): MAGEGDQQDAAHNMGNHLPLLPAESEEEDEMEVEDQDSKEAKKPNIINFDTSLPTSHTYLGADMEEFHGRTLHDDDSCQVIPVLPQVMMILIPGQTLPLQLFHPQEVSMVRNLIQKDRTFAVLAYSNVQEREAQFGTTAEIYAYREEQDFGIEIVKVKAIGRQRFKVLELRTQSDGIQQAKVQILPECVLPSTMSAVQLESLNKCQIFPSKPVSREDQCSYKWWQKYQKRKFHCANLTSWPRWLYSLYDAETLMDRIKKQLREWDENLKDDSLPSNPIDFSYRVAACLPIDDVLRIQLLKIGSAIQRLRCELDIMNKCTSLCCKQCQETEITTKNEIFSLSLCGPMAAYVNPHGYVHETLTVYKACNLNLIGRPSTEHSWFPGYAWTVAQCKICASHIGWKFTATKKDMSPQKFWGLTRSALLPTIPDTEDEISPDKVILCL

von Hippel-Lindau disease tumor suppressor/Indoleamine 2,3-dioxygenase 1 (Homo sapiens), sequence (P14902 whole entry, looked up): as the sequence (P14902 whole entry, looked up) above
von Hippel-Lindau disease tumor suppressor/Indoleamine 2,3-dioxygenase 1 (Homo sapiens), sequence (P40337 whole entry, looked up): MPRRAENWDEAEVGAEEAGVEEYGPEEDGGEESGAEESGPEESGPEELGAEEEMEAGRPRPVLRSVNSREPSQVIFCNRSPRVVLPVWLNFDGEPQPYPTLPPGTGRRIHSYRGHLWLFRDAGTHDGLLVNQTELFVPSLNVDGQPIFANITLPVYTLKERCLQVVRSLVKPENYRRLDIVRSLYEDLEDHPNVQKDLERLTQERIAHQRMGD
Indoleamine 2,3-dioxygenase 1, sequence (P14902 whole entry): as the sequence (P14902 whole entry, looked up) above

Regarding `Cc1ncsc1-c1ccc(CNC(=O)[C@@H]2C[C@@H](O)CN2C(=O)[C@@H](NC(=O)C2(F)CC2)C(C)(C)C)c(OCCCOc2cc(NC(=O)[C@H](C)[C@H]3CC[C@@H](c4ccnc5ccc(F)cc54)CC3)ccc2Cl)c1`, in experiment [1], the Activity is 0%.
Turning to `C[C@@H](C(=O)Nc1ccc(OC2CCN(C(=O)CCOCCOCCNc3cccc4c3C(=O)N(C3CCC(=O)N(C)C3=O)C4=O)CC2)cc1)[C@H]1CC[C@@H](c2ccnc3ccc(F)cc32)CC1` (stereo partly specified), the Kd in experiment [2] amounted to 1.1 µM. The outcome in experiment [3] was Active.
For the compound `Cc1ncsc1-c1ccc(CNC(=O)[C@@H]2C[C@@H](O)CN2C(=O)[C@@H](NC(=O)C2(F)CC2)C(C)(C)C)c(OCCOCCOCCOCCOCCOCCOc2ccc(NC(=O)[C@H](C)[C@H]3CC[C@@H](c4ccnc5ccc(F)cc54)CC3)cc2)c1`, in experiment [1], the Activity is 27%.
Still for that read-out and setting: then `Cc1ncsc1-c1ccc(CNC(=O)[C@@H]2C[C@@H](O)CN2C(=O)[C@@H](NCCOCCOc2ccc(NC(=O)[C@H](C)[C@H]3CC[C@@H](c4ccnc5ccc(F)cc54)CC3)cc2)C(C)(C)C)cc1`, with 0%; and `Cc1ncsc1-c1ccc(CNC(=O)[C@H]2C[C@H](O)CN2C(=O)[C@H](NCCCOc2cc(NC(=O)[C@H](C)[C@H]3CC[C@@H](c4ccnc5ccc(F)cc54)CC3)ccc2Cl)C(C)(C)C)cc1`, with 0%.
Take `Cc1ncsc1-c1ccc(CNC(=O)[C@H]2C[C@H](O)CN2C(=O)[C@H](NCCCCCCCCCOc2cc(NC(=O)[C@H](C)[C@H]3CC[C@@H](c4ccnc5ccc(F)cc54)CC3)ccc2Cl)C(C)(C)C)cc1`: the Activity in experiment [1] was found to be 3%.
As for `Cc1ncsc1-c1ccc(CNC(=O)[C@H]2C[C@H](O)CN2C(=O)[C@H](NCCCCCCOc2cc(NC(=O)[C@H](C)[C@H]3CC[C@@H](c4ccnc5ccc(F)cc54)CC3)ccc2Cl)C(C)(C)C)cc1`, the Activity in experiment [1] was 21%.
The same measure, in the same setting: the figure for `Cc1ncsc1-c1ccc(CNC(=O)[C@@H]2C[C@@H](O)CN2C(=O)[C@@H](NC(=O)C2(F)CC2)C(C)(C)C)c(OCCOCCOCCOCCOCCOCCOc2cc(NC(=O)[C@H](C)[C@H]3CC[C@@H](c4ccnc5ccc(F)cc54)CC3)ccc2Cl)c1` is 0%.
`Cc1ncsc1-c1ccc(CNC(=O)[C@@H]2C[C@@H](O)CN2C(=O)[C@@H](NCCOCCOCCC(=O)N2CCC(Oc3ccc(NC(=O)[C@H](C)[C@H]4CC[C@@H](c5ccnc6ccc(F)cc65)CC4)cc3)CC2)C(C)(C)C)cc1`: in experiment [1], the Activity amounted to 67%.
Regarding `Cc1ncsc1-c1ccc(CNC(=O)[C@@H]2C[C@@H](O)CN2C(=O)[C@@H](NC(=O)C2(F)CC2)C(C)(C)C)c(OCCCCCCCCCOc2cc(NC(=O)[C@H](C)[C@H]3CC[C@@H](c4ccnc5ccc(F)cc54)CC3)ccc2Cl)c1`, the Activity in experiment [1] was found to be 90%.
On the same count and under the same terms, then `Cc1ncsc1-c1ccc(CNC(=O)[C@@H]2C[C@@H](O)CN2C(=O)[C@@H](NC(=O)C2(F)CC2)C(C)(C)C)c(OCCOCCOCCOCCOCCOc2cc(NC(=O)[C@H](C)[C@H]3CC[C@@H](c4ccnc5ccc(F)cc54)CC3)ccc2Cl)c1`, with 0%; and `Cc1ncsc1-c1ccc(CNC(=O)[C@@H]2C[C@@H](O)CN2C(=O)[C@@H](NC(=O)C2(F)CC2)C(C)(C)C)c(OCCOCCOc2ccc(NC(=O)[C@H](C)[C@H]3CC[C@@H](c4ccnc5ccc(F)cc54)CC3)cc2)c1`, with 39%.
Still for that read-out and setting: then `Cc1ncsc1-c1ccc(CNC(=O)[C@@H]2C[C@@H](O)CN2C(=O)[C@@H](NCCOCCOCCOCCOCCOCCOc2cc(NC(=O)[C@H](C)[C@H]3CC[C@@H](c4ccnc5ccc(F)cc54)CC3)ccc2Cl)C(C)(C)C)cc1`, with 0%.
Regarding `Cc1ncsc1-c1ccc(CNC(=O)[C@@H]2C[C@@H](O)CN2C(=O)[C@@H](NCCOCCOCCOCCOc2cc(NC(=O)[C@H](C)[C@H]3CC[C@@H](c4ccnc5ccc(F)cc54)CC3)ccc2Cl)C(C)(C)C)cc1`, in experiment [1], the Activity came to 0%.
For `Cc1ncsc1-c1ccc(CNC(=O)[C@@H]2C[C@@H](O)CN2C(=O)[C@@H](NC(=O)C2(F)CC2)C(C)(C)C)c(OCCOCCOCCC(=O)N2CCC(Oc3ccc(NC(=O)[C@H](C)[C@H]4CC[C@@H](c5ccnc6ccc(F)cc65)CC4)cc3)CC2)c1`, the Activity in experiment [1] was determined as 3%.
As to `Cc1ncsc1-c1ccc(CNC(=O)[C@@H]2C[C@@H](O)CN2C(=O)[C@@H](NC(=O)C2(F)CC2)C(C)(C)C)c(OCCCCOc2ccc(NC(=O)[C@H](C)[C@H]3CC[C@@H](c4ccnc5ccc(F)cc54)CC3)cc2)c1`, the Activity in experiment [1] came to 10%.
On to `Cc1ncsc1-c1ccc(CNC(=O)[C@@H]2C[C@@H](O)CN2C(=O)[C@@H](NC(=O)C2(F)CC2)C(C)(C)C)c(OCCCCCCCCCCOc2ccc(NC(=O)[C@H](C)[C@H]3CC[C@@H](c4ccnc5ccc(F)cc54)CC3)cc2)c1`, for which the Activity in experiment [1] was determined as 23%.
For the compound `Cc1ncsc1-c1ccc(CNC(=O)[C@@H]2C[C@@H](O)CN2C(=O)[C@@H](NC(=O)C2(F)CC2)C(C)(C)C)c(OCCOCCOCCOCCOc2ccc(NC(=O)[C@H](C)[C@H]3CC[C@@H](c4ccnc5ccc(F)cc54)CC3)cc2)c1`, the Activity in experiment [1] amounted to 0%.
As for `Cc1ncsc1-c1ccc(CNC(=O)[C@@H]2C[C@@H](O)CN2C(=O)[C@@H](NC(=O)C2(F)CC2)C(C)(C)C)c(OCCOCCOCCOCCOCCOc2ccc(NC(=O)[C@H](C)[C@H]3CC[C@@H](c4ccnc5ccc(F)cc54)CC3)cc2)c1`, in experiment [1], the Activity came to 0%.
With `Cc1ncsc1-c1ccc(CNC(=O)[C@@H]2C[C@@H](O)CN2C(=O)[C@@H](NCCOCCOCCOCCOCCOCCOc2cccc(NC(=O)[C@H](C)[C@H]3CC[C@@H](c4ccnc5ccc(F)cc54)CC3)c2)C(C)(C)C)cc1`, the Activity in experiment [1] stood at 0%.
Regarding `Cc1ncsc1-c1ccc(CNC(=O)[C@@H]2C[C@@H](O)CN2C(=O)[C@@H](NCCOCCC(=O)N2CCC(Oc3ccc(NC(=O)[C@H](C)[C@H]4CC[C@@H](c5ccnc6ccc(F)cc65)CC4)cc3)CC2)C(C)(C)C)cc1`, in experiment [1], the Activity was 88%.
On to `Cc1ncsc1-c1ccc(CNC(=O)[C@@H]2C[C@@H](O)CN2C(=O)[C@@H](NCCCCOc2ccc(NC(=O)[C@H](C)[C@H]3CC[C@@H](c4ccnc5ccc(F)cc54)CC3)cc2)C(C)(C)C)cc1`, for which the Activity in experiment [1] was determined as 0%.
`Cc1ncsc1-c1ccc(CNC(=O)[C@@H]2C[C@@H](O)CN2C(=O)[C@@H](NC(=O)C2(F)CC2)C(C)(C)C)c(OCCCCCCOc2cc(NC(=O)[C@H](C)[C@H]3CC[C@@H](c4ccnc5ccc(F)cc54)CC3)ccc2Cl)c1`: the Activity in experiment [1] worked out at 0%.
As for `Cc1ncsc1-c1ccc(CNC(=O)[C@@H]2C[C@@H](O)CN2C(=O)[C@@H](NCCOCCOCCOc2cc(NC(=O)[C@H](C)[C@H]3CC[C@@H](c4ccnc5ccc(F)cc54)CC3)ccc2Cl)C(C)(C)C)cc1`, the Activity in experiment [1] is 0%.
Same read-out and setting: the figure for `Cc1ncsc1-c1ccc(CNC(=O)[C@@H]2C[C@@H](O)CN2C(=O)[C@@H](NCCOCCOc2cc(NC(=O)[C@H](C)[C@H]3CC[C@@H](c4ccnc5ccc(F)cc54)CC3)ccc2Cl)C(C)(C)C)cc1` is 0%.

The values are drawn from ChEMBL document CHEMBL5150051, “Identification and Characterization of a Novel Indoleamine 2,3-Dioxygenase 1 Protein Degrader for Glioblastoma” (J Med Chem, 2022).
